Source: ChEMBL document CHEMBL1140082, “Design, synthesis, and biological evaluation of potent c-Met inhibitors” (J Med Chem, 2008)
pIC50, pKi: −log10 of the molar value.

Key:
[1] = molecular target: Ribosomal protein S6 kinase alpha-5 (Homo sapiens, UniProt O75582); assay: Inhibition of MSK1
[2] = molecular target: Vascular endothelial growth factor receptor 2 (Homo sapiens, UniProt P35968); assay: Inhibition of phosphorylated KDR by HTRF assay
How it was run: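 HTRF assay against KDR kinase with 10-point serial dilution. ATP at two-thirds of the experimentally determined Km (Eadie-Hofstee and Lineweaver-Burke). Ki derived from the IC50.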

[3] = molecular target: Macrophage-stimulating protein receptor (Homo sapiens, UniProt Q04912); assay: Inhibition of phosphorylated RON
[4] = tested on: Mus musculus; assay: Inhibition of human recombinant HGF-induced cMet phosphorylation in po or ip dosed BALB/c mouse liver after 2 hrs
[5] = molecular target: Tyrosine-protein kinase BTK (Homo sapiens, UniProt Q06187); assay: Inhibition of BTK
[6] = molecular target: Serine/threonine-protein kinase pim-2 (Homo sapiens, UniProt Q9P1W9); assay: Inhibition of PIM2 kinase
[7] = molecular target: Cyclin-dependent kinase 5 (Homo sapiens, UniProt Q00535); assay: Inhibition of CDK5
[8] = molecular target: RAC-alpha serine/threonine-protein kinase (Homo sapiens, UniProt P31749); assay: Inhibition of PKBalpha
[9] = molecular target: Ribosomal protein S6 kinase beta-1 (Homo sapiens, UniProt P23443); assay: Inhibition of P70S6
[10] = Bioavailability in iv dosed rat; format: ADME, organism-based; conditions: in vivo
[11] = molecular target: Fibroblast growth factor receptor 2 (Homo sapiens, UniProt P21802); assay: Inhibition of FGFRK2
[12] = Volume of distribution in iv dosed rat; format: ADME, organism-based; conditions: in vivo
[13] = molecular target: Mitogen-activated protein kinase 9 (Homo sapiens, UniProt P45984); assay: Inhibition of JNK2
[14] = Clearance in iv dosed rat; format: ADME, organism-based; conditions: in vivo
[15] = molecular target: cAMP-dependent protein kinase catalytic subunit alpha (Homo sapiens, UniProt P17612); assay: Inhibition of PKAalpha
[16] = molecular target: T1, Aurora kinase A (Homo sapiens, UniProt O14965); assay: Inhibition of Aurora2
T1 sequence (O14965 whole entry): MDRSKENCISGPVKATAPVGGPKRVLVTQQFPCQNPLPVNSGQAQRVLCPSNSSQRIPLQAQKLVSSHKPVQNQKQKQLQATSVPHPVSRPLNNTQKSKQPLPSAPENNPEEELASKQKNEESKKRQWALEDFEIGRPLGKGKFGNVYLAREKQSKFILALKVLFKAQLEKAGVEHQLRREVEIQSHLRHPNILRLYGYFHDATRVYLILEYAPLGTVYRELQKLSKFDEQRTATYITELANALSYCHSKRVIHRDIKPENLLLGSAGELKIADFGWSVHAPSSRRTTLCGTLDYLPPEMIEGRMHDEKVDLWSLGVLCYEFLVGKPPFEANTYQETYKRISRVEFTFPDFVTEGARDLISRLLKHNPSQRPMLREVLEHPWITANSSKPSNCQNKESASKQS

[17] = molecular target: Hepatocyte growth factor receptor (Homo sapiens, UniProt P08581); assay: Inhibition of cMet by HTRF assay
[18] = molecular target: Tyrosine-protein kinase ZAP-70 (Homo sapiens, UniProt P43403); assay: Inhibition of ZAP70
[19] = molecular target: Mitogen-activated protein kinase 3 (Homo sapiens, UniProt P27361); assay: Inhibition of ERK1
[20] = Inhibition of P38 kinase
[21] = molecular target: Tyrosine-protein kinase JAK2 (Homo sapiens, UniProt O60674); assay: Inhibition of JAK2
[22] = Inhibition of IGFR
[23] = molecular target: Angiopoietin-1 receptor (Homo sapiens, UniProt Q02763); assay: Inhibition of Tie2 kinase
[24] = molecular target: Serine/threonine-protein kinase pim-1 (Homo sapiens, UniProt P11309); assay: Inhibition of PIM1 kinase
[25] = molecular target: T2, Tyrosine-protein kinase JAK3 (Homo sapiens, UniProt P52333); assay: Inhibition of JAK3
T2 sequence (P52333 whole entry): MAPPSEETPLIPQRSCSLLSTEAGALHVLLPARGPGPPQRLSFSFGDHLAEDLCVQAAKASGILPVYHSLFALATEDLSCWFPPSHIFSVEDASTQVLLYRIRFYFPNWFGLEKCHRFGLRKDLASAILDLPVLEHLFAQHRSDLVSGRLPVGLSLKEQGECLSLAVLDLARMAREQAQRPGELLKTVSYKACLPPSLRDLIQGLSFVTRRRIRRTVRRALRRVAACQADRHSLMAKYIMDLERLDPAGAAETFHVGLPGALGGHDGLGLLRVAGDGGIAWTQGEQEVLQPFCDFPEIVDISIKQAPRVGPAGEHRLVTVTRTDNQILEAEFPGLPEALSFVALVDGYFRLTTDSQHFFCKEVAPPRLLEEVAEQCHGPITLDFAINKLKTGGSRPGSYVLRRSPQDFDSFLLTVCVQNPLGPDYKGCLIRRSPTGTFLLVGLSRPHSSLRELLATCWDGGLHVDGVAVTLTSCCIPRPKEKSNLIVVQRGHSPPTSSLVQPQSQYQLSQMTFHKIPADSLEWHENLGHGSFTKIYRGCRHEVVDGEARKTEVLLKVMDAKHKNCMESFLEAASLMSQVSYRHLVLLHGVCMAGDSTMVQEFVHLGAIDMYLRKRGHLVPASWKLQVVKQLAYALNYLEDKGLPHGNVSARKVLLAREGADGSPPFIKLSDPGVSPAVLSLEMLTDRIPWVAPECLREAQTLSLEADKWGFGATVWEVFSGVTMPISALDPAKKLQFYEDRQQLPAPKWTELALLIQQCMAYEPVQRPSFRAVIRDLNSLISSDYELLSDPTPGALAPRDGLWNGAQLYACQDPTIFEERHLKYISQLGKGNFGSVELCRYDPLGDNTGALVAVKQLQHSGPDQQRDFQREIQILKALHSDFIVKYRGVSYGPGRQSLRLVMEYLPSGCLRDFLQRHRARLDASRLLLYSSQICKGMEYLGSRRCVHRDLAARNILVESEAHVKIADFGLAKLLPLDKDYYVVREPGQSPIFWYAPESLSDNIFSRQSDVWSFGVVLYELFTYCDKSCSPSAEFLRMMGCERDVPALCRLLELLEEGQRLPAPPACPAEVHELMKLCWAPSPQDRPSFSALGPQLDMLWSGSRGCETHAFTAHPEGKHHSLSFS

[26] = molecular target: Tyrosine-protein kinase Lck (Homo sapiens, UniProt P06239); assay: Inhibition of LCK
[27] = molecular target: Vascular endothelial growth factor receptor 3 (Homo sapiens, UniProt P35916); assay: Inhibition of Flt4 kinase
[28] = molecular target: Macrophage colony-stimulating factor 1 receptor (Homo sapiens, UniProt P07333); assay: Inhibition of cFMS kinase
[29] = Half life in iv dosed rat; format: ADME, organism-based; conditions: in vivo
[30] = molecular target: Vascular endothelial growth factor receptor 1 (Homo sapiens, UniProt P17948); assay: Inhibition of Flt1 kinase
[31] = Inhibition of FGFRK

Work on COc1cc2c(Oc3ccc(-c4cnc(Cc5ccccc5)n(C)c4=O)cc3F)ccnc2cc1OCCCN1CCOCC1 yielded a pIC50 [1] of less than 4.00, a pKi [2] of 6.37 and a pKi [3] of 6.71. For the same compound, the ED90 [4] was 100 mg/kg, the pIC50 [5] was 7.72 and the pIC50 [6] was less than 4.60. For the same compound, the pIC50 [7] was less than 4.00, the pIC50 [8] was less than 4.00 and the pIC50 [9] was 5.00. It also gave a bioavailability [10] of 100%, a pIC50 [11] of less than 6.00 and a Vd [12] of 3.4 L/kg. For the same compound, the pIC50 [13] was less than 4.00, the clearance [14] was 9.33 mL/min/kg and the pIC50 [15] was less than 4.00. It also gave a pIC50 [16] of 6.94, a pKi [17] of 8.05 and a pIC50 [18] of less than 5.27. The pIC50 [19] was less than 4.00, the pIC50 [20] was less than 4.60 and the pIC50 [21] was less than 4.60. The pKi [22] was 5.84, the pIC50 [23] was 6.55 and the pIC50 [24] was less than 4.52. For the same compound, the pIC50 [25] was less than 5.08, the pIC50 [26] was 8.10 and the pIC50 [27] was 6.92. It also gave a pIC50 [28] of 7.43, a half-life [29] of 2.4 h and a pIC50 [30] of less than 6.00. The pIC50 [31] was less than 6.00.
